The source made the active and inactive calls.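 How the source made its calls: active means IC50 at or below 10 µM; inactive means IC50 above 10 µM.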
Molecular target: HCV core protein (core106) dimerization
Experiment: HCV core106 dimer disruption potency, late-stage follow-up, biochemical, AlphaScreen luminescence, powder samples (AID 651577)
Conditions: AlphaScreen GST-/Flag-core106 dimerization
Summary of the method: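 Material – GST- and Flag-tagged HCV core106 proteins · Also added – Anti-Flag acceptor and glutathione donor beads, 20 µg/mL each · Doses – 10-point concentration series of powder samples · Times – 1 h tagged-protein preincubation at room temperature, then 1 h per bead · Technique – AlphaScreen luminescence · Measure – IC50 from four-parameter sigmoidal curve fit · Replicates – triplicate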

IC50 | Compound
inactive | Cc1ccc(Cc2c(C)nc3nc(SCC(=O)NCCN4CCN(CCc5ccccc5)CC4)nn3c2C)cc1
1000 nM | Cc1ccc(Cc2c(C)nc3nc(SCC(=O)NCCN4CCOCC4)nn3c2C)cc1
1600 nM | Cc1ccc(Cc2c(C)nc3nc(SCC(=O)NCCN4CCCN(S(=O)(=O)c5ccccc5)CC4)nn3c2C)cc1
2600 nM | Cc1ccc(Cc2c(C)nc3nc(SCC(=O)NCCN4CCCN(S(=O)(=O)c5ccc(C)cc5)CC4)nn3c2C)cc1
10200 nM | Cc1ccc(Cc2c(C)nc3nc(SCC(=O)NCCN4CCN(S(=O)(=O)c5ccccc5)CC4)nn3c2C)cc1
inactive | Cc1ccc(Cc2c(C)nc3nc(SCC(=O)NCCN4CCCCC4)nn3c2C)cc1
9900 nM | Cc1ccc(Cc2c(CCc3ccccc3)nc3nc(SC(Cc4ccccc4)C(=O)NCCN4CCOCC4)nn3c2C)cc1 (centres undefined)
inactive | Cc1ccc(Cc2c(C)nc3nc(SCC(=O)NCCN4CCN(Cc5ccc(Cl)cc5)CC4)nn3c2C)cc1
510 nM | Cc1ccc(Cc2c(C)nc3nc(SCC(=O)NCCN4CCCN(S(C)(=O)=O)CC4)nn3c2C)cc1
inactive | Cc1ccc(Cc2c(C)nc3nc(SCC(=O)NCCN4CCN(Cc5ccc(F)cc5)CC4)nn3c2C)cc1
1900 nM | Cc1ccc(Cc2c(C)nc3nc(SCC(=O)NCCN4CCCCCC4)nn3c2C)cc1
inactive | Cc1ccc(Cc2c(C)nc3nc(SCC(=O)NCCN4CCN(C(=O)OC(C)(C)C)CC4)nn3c2C)cc1
inactive | Cc1ccc(Cc2c(C)nc3nc(SCC(=O)NCCN4CCN(Cc5ccccc5)CC4)nn3c2C)cc1
8400 nM | Cc1ccc(Cc2c(C)nc3nc(SCC(=O)NCCN4CCNCC4)nn3c2C)cc1
